# High-throughput results (PubChem BioAssay)
# Only some compounds are listed: those with a hit (about 3.9% of all), similar ones and a draw of the others.
# CHOP UPR activ: apoptotic UPR (CHOP) activation; CHO-CHOP luciferase reporter, luminescence; percent of tunicamycin response over DMSO baseline; activation, % at 10 µM; 0.34% of 330,000 active; AID 449763;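 active means at 10 µM dose, activation of 40% or more, normalized to positive control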;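 further: 100% = tunicamycin at 10 µg/mL and 0% = DMSO alone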
#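 System: CHO-CHOP luciferase reporter cell line; amount: 500 cells/well; buffer or medium: F12 medium containing 10% fetal bovine serum; incubation: 6 h compound exposure at 37 °C after overnight seeding; measured by: luciferase luminescence after 10 min with Steady-Glo reagent; evaluation: % reporter activation, DMSO baseline versus tunicamycin full activation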
# tim23-1 inh: tim23-1 yeast growth inhibition; inhibition, % at 20 µM; 1.3% of 330,000 active; S. cerevisiae tim23-1 growth, BacTiter-Glo luminescence, 24 h; AID 463212;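 active means growth inhibition of the mutant yeast at or above 50%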;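 further: temperature-sensitive mutant grown at 25 °C; plate controls were DMSO-treated mutant yeast for no effect and medium wells lacking yeast for full effect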
# XBP1 UPR activ: adaptive UPR (XBP1) activation. 0.33% of 330,000 active. activation, % at 20 µM. CHO-XBP1 luciferase reporter, IRE1-XBP1 UPR activation, luminescence; percent of tunicamycin response, DMSO as zero;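 active means versus positive control, 20 µM dose yields 30% or more activation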;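 further: 100% = tunicamycin at 10 µg/mL and 0% = DMSO only wells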
#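 Test system: CHO-XBP1 luciferase reporter cells | Buffer or medium: Serum-containing F12 medium, 10% FBS | Schedule: 6 h compound exposure at 37 °C, 5% CO2 | Detection: Steady-Glo luciferase glow luminescence, 10 min after reagent addition | Read-out basis: Activation, % of tunicamycin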
# tim10-1 inh: growth inhibitors of tim10-1 mutant yeast | S. cerevisiae tim10-1 ts strain growth, BacTiter-Glo, 24 h | AID 463190 | 2.2% of 330,000 active | inhibition, % at 20 µM;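 active means inhibition of at least 40%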;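 further: mutant grown at 25 °C; 0% = DMSO wells with yeast and 100% = wells holding no yeast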
# TIM10 inh: growth inhibitors of TIM10 yeast strain | S. cerevisiae TIM10 strain growth, BacTiter-Glo luminescence, 24 h | 1.4% of 330,000 active | inhibition, % at 10 µM | AID 463195;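 active means inhibition of 40% or more at the single tested concentration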;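 further: wild-type TIM10 isogenic control strain grown at permissive 25 °C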
# tim10-1 conf: tim10-1 yeast growth inhibition, confirmed | 56% of 7,400 active | inhibition, % at 20 µM | shares compounds with tim10-1 inh | S. cerevisiae tim10-1 ts strain growth, BacTiter-Glo, 24 h;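 active means inhibition of yeast growth at or above a set limit in either of two repeat tests at 20 µM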;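 further: tim10-1 mutant grown at permissive 25 °C to find synthetic lethal compounds; 0% = DMSO yeast wells and 100% = medium wells without yeast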
# TIM10 conf: confirmation of TIM10 yeast growth inhibitors; inhibition, % at 10 µM; 63% of 4,600 active; shares compounds with TIM10 inh; S. cerevisiae tim10 strain growth, BacTiter-Glo luminescence, 24 h;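 active means inhibition of yeast growth at or above a set limit in either of two replicates at 10 µM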;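 further: this counterscreen used the strain with wild-type TIM10; 0% = yeast with DMSO and 100% = medium wells lacking yeast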
# The depositor's hits bear a star; · = no result given.
SMILES,CHOP UPR activ,tim23-1 inh,XBP1 UPR activ,tim10-1 inh,TIM10 inh,tim10-1 conf,TIM10 conf
Cc1nc(N)sc1N=Nc1ccc(Br)cc1,8,48,4,44*,60*,29*,58*
COc1cccc(CN2CCNC(=O)C2CC(=O)NCC2CCOCC2)c1 (stereo not drawn),-2,3,-9,-12,-1,·,·
CCOc1ccc(/C=C/C(=O)NC2CCCCC2)cc1,4,-1,-2,-12,5,·,·
O=C(CN1CCN(S(=O)(=O)c2ccccc2)CC1)N1CCCCC1,2,5,-1,-7,8,·,·
CC1CCN(S(=O)(=O)c2cc(Br)cc(C(=O)NC3=NCCS3)c2)CC1,4,34,0,46*,41*,32*,40*
CCC1CN(C(=O)N2CCC(C(=O)NCc3cccc(OC)c3OC)CC2)c2cc(C)ccc2O1 (stereo not drawn),1,4,-4,8,15,·,·
O=C(CCS(=O)(=O)c1ccccc1)N(CCCN1CCOCC1)c1nc2ccccc2s1,20,42,-8,48*,53*,31,64*
O=C(Nc1nc2ccc(Cl)cc2s1)C1CC1,8,33,1,41*,46*,43*,46*
N/C(=N\OC(=O)Cc1cccc2ccccc12)c1ccccn1,2,10,2,60*,43*,49*,38*
COc1cc(C(=O)NC2CCCCCCC2)cc(OC)c1OC,0,6,-2,-1,11,·,·
COc1ccc(CC(=O)OCC(=O)Nc2cccc(Cl)c2)cc1,0,24,-2,16,6,·,·
COc1ccc(S(=O)(=O)N2CCN(c3cnccn3)CC2)cc1OC,1,21,2,15,-1,·,·
CCOc1ccccc1OCCCC(=O)NNC(=O)c1ccc(F)cc1,-2,14,-1,16,4,·,·
CCCCc1ccc(NC(=O)Cn2c(=O)c(N3CCCCC3)c(N)n(C)c2=O)cc1,-1,4,1,2,-5,·,·
O=C(COc1ccc(Cl)cc1)NCCCNC(=O)c1ccncc1,0,-19,0,-23,-5,·,·
CCN(CC(=O)Nc1cc(C)nn1-c1nc(C)cc(C)n1)Cc1ccccc1,-1,29,-1,44*,44*,19,-27
CC1CCN(CC(CS(=O)(=O)c2ccc([N+](=O)[O-])cc2)N2CCC(C)CC2)CC1 (stereo not drawn),34,43,-5,45*,60*,49*,48*
CC1CCc2sc(C(=O)NN=C3CCC(c4ccccc4)CC3)cc2C1 (stereo not drawn),2,35,-3,23,-2,·,·
O=[N+]([O-])c1cccc(NC(=S)NCCc2ccccc2)c1,-2,32,-3,47*,46*,30*,17
COc1cccc(-c2noc(C3CCCN(C(=O)Cc4ccccc4)C3)n2)c1 (stereo not drawn),2,39,3,40*,41*,36*,24
CC(CN1CCCCC1)OC(=O)c1ccco1 (stereo not drawn),-1,6,0,-10,-2,·,·
Cc1ccc2c(c1)Oc1ccc(NC(=O)CCl)cc1C(=O)N2,16,44,-6,43*,50*,30*,33*
O=C(CSCc1ccccc1Cl)Nc1ccc2c(c1)OCCO2,1,44,5,44*,48*,36*,8
COCCN(CCOC)c1nc(-c2ccccc2)nc2ccccc12,0,27,-2,6,-12,·,·
CCCCNCc1ccc(OCc2ccc(Cl)nc2)c(OC)c1,-1,20,1,3,-8,·,·
SMILES,CHOP UPR activ,tim23-1 inh,XBP1 UPR activ,tim10-1 inh,TIM10 inh,tim10-1 conf,TIM10 conf
c1ccc2c(c1)OCC(c1nnc3sc(-c4ccc5c(c4)OCO5)nn13)O2 (stereo not drawn),3,27,3,42*,48*,28,13
O=c1[nH]c(N/N=C/c2ccccc2)nc2ccccc12,1,39,-2,44*,41*,38*,11
CC(=O)c1cc(F)ccc1OCC(=O)N1CCCc2ccccc21,3,10,3,-19,-1,·,·
O=C(Nc1nc2c(s1)CCCC2)c1cccs1,0,6,-2,44*,44*,30*,12
CC1(C)CC(=O)C(N=Nc2ccc(F)cc2)=C(O)C1,3,-1,0,8,-22,·,·
O=C(O)C1C2CCC(O2)C1C(=O)Nc1ccc(Cl)cc1F (stereo not drawn),-3,-13,-4,-5,-3,·,·
CC(C)CCNc1nc2c(c(=O)n(Cc3cccc(F)c3)c(=O)n2C)n1C,1,34,-1,47*,46*,26,34*
COC(=O)C1CCN(C(=O)c2sc3nc(-c4ccc(F)cc4)cn3c2C)CC1,0,40,-2,70*,55*,64*,35*
CC1(C)O[C@@H](CC(=O)O)[C@]23CO[C@H](C(=O)[C@]4(C)C2CC[C@@]2(C)[C@H](c5ccoc5)OC(=O)C5O[C@]524)[C@@H]13 (stereo partly drawn),-1,-1,-4,-18,0,·,·
CC1CC1C(=O)N(C)CC(=O)Nc1ccccc1Br (stereo not drawn),-1,4,-3,6,1,·,·
O=C(CN(Cc1ccc(F)cc1)C(=O)CCC(=O)Nc1nccs1)NCc1ccccc1,2,1,2,-14,14,·,·
Cc1ccc(Nc2cc(C)nc(-c3ccccc3O)n2)cc1,3,40,0,58*,53*,59*,48*
Cc1c(Cl)cccc1NC(=O)CNC(=O)C1CCN(C(=O)Nc2ccccc2)CC1,-1,-3,-3,3,7,·,·
Cc1cc2c3c(c1)C(C)CC(C)(C)N3C(=O)C2=C(C#N)C#N (stereo not drawn),0,-44,10,57*,59*,46*,49*
O=C(N/N=C/c1ccc2c(c1)OCO2)c1ccc2c(c1)OCCO2,4,29,0,-53,15,·,·
COC(=O)c1c(NC(=S)NNC(=O)c2ccc(Cl)s2)sc(C(=O)N(C)C)c1C,0,-3,-4,-2,-7,·,·
C/C(=N\NC(=S)NCc1ccccc1)c1ccccc1,1,31,4,47*,44*,44*,40*
Fc1ccc(-c2cc(-c3ccccc3)nc(-n3cccn3)n2)cc1,0,42,4,51*,59*,46*,46*
COCn1c(=O)c2c(nc(SC3=NCCS3)n2Cc2ccccc2C)n(COC)c1=O,0,40,-2,47*,43*,19,35*
COc1cccc(CNS(=O)(=O)c2cc3c(cc2Cl)NC(=O)CO3)c1,1,-8,-2,-15,-2,·,·
